Rows were chosen to be rich in hits. Some 1.9% of all compounds tested hit in one or more screens of this group.
CHRM4 agonist – human M4 muscarinic receptor agonists, primary screen, CHO-K1 cells, Fluo-8 calcium fluorescence; 360,000 tested, 0.14% active; AID 624127, 2012; CHO-K1 hM4/Gqi5; vehicle 0%, full acetylcholine response 100%; Muscarinic acetylcholine receptor M4 (Homo sapiens), P08173; activation, % at 3 µM;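 active = activation above the run mean over all test wells plus 3 SD, cut at about 32% in these data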;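 also: peak over basal fluorescence ratio per well then scaled between controls; 0% = DMSO wells and 100% = acetylcholine at EC100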
CHRM5 PAM – human M5 muscarinic receptor positive allosteric modulators, primary screen, CHO-K1 cells, Fluo-8 calcium fluorescence; Muscarinic acetylcholine receptor M5 (Homo sapiens), P08912; CHO-K1 hM5, ACh EC20 PAM; 0% = ACh EC20, 100% = ACh EC100; activation, % at 3 µM; 360,000 tested, 0.3% active;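 active = activation above the run cutoff, the mean activation of all test compounds plus 3 SD, cut at about 18% in these data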
Target sequence (P08912 whole entry, looked up): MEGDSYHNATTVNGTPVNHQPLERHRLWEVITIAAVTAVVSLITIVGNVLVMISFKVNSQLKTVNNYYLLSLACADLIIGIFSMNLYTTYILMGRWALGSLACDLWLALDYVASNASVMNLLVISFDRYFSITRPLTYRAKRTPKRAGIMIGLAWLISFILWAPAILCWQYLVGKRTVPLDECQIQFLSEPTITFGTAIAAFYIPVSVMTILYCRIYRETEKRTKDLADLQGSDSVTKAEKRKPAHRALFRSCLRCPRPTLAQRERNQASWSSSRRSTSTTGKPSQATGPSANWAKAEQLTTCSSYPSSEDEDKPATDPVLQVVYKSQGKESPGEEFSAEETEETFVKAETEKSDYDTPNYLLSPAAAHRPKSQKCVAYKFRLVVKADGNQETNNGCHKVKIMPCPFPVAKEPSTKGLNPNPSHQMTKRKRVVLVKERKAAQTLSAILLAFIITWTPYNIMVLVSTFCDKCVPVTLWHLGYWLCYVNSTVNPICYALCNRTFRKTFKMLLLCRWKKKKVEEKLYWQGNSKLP
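System – CHO-K1 hM5 cells · Compound – 3 µM, single dose · Incubation – compound preincubation 140 s before EC20 acetylcholine addition · Technique – Fluo-8 calcium fluorescence · Measure – Max/basal fluorescence ratio as % of EC20–EC100 ACh window · Benchmarks – low control EC20 acetylcholine (0%), high control EC100 acetylcholine (100%) · Replication – singlicate, one well per test compound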
CHRM4 antagonist – human M4 muscarinic receptor antagonists, primary screen, CHO cells, Fluo-8 calcium fluorescence; CHO-hM4 cells, ACh EC80; Muscarinic acetylcholine receptor M4 (Homo sapiens), P08173; inhibition, % at 3 µM; 360,000 tested, 0.73% active;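 active = inhibition above its plate's cutoff, the mean inhibition of sample wells plus 3 SD, cut at about 27% in these data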;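 also: 0% = acetylcholine EC80 with DMSO and 100% = DMSO without agonist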
M5 antag – human M5 muscarinic receptor antagonists, primary screen, CHO cells, Fluo-8 calcium fluorescence | CHO-hM5 cells, ACh EC80 | inhibition, % at 3 µM | 360,000 tested, 0.59% active;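 active = inhibition above a per-plate cutoff, the mean of that plate's test compounds plus 3 SD, cut at about 27% in these data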;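 also: 0% = acetylcholine EC80 with DMSO and 100% = DMSO without agonist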
CHRM5 agonist – human M5 muscarinic receptor agonists, primary screen, CHO-K1 cells, Fluo-8 calcium fluorescence; Muscarinic acetylcholine receptor M5 (Homo sapiens), P08912; CHO-K1 hM5 cells; 0% DMSO wells, 100% maximal acetylcholine response; activation, % at 3 µM; 360,000 tested, 0.19% active; AID 624037, 2012;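 active = activation above the run's mean over test compounds plus 3 SD, cut at about 23% in these data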;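 also: signal is peak over basal fluorescence ratio across the kinetic read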
CHRM4 PAM – human M4 muscarinic receptor positive allosteric modulators, primary screen, CHO-K1 cells, Fluo-8 calcium fluorescence | Muscarinic acetylcholine receptor M4 (Homo sapiens), P08173 | CHO-K1 hM4/Gqi5, ACh EC20; 0% = ACh EC20, 100% = maximal ACh | activation, % at 3 µM | 360,000 tested, 0.4% active | AID 624126, 2012;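 active = activation above its plate's cutoff, the mean activation of sample wells plus 3 SD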
The depositor's hits bear a star; ! = not confirmed by another sample.

SMILES	CHRM4 agonist	CHRM5 PAM	CHRM4 antagonist	M5 antag	CHRM5 agonist	CHRM4 PAM
C[C@H]1CN([C@@H](C)CO)C(=O)c2cccc(NC(=O)Nc3ccc(C(F)(F)F)cc3)c2O[C@H]1CN(C)C	0	21*	-1	-5	2	17
CCOC(=O)Nc1ccc2c(c1)N(C(=O)CN(CC)CC)c1ccccc1CC2	-1	-26	32*	3	-27	-12
Cc1ccc(N(C(=O)c2csnn2)C(C(=O)NC2CCCCC2)c2ccco2)cc1 (stereo not drawn)	2	-4	-15	11	-1	-10
Cc1cc(-c2ccc(Cl)cc2)n2nc(N)nc2n1	0	0	-1	-11	-2	28*
CC(=O)c1ccc(S(=O)(=O)N2CCN(C(C)C(=O)N(C)Cc3ccccc3)CC2)cc1 (stereo not drawn)	6	-15	-16	10	-6	5
CCN(CC)CCN(Cc1cc2cc(C)ccc2[nH]c1=O)C(=S)Nc1ccccc1	1	-16	5	46*	52*	-6
O=c1[nH]c2ccccc2c2nc(-c3cccc(S(=O)(=O)N4CCCC4)c3)nn12	1	-5	29*	6	-3	19
Cc1cc(C)c2c3c(sc2n1)C(=O)N(c1ccccc1)CC(=O)N3	3	-1	32*	3	-1	17
Cn1c(=O)c2c(nc(N3CCCCC3)n2CCSc2nc3ccccc3s2)n(C)c1=O	1	0	6	-5	0	38*
c1ccc2c(CCNc3ncnc4nc[nH]c34)cccc2c1	29	-24	29*	33*	10	-28
CC(Oc1ccc2c(-c3ccccc3)cc(=O)oc2c1)C(=O)N1CCC[C@@H]1C(N)=O (stereo partly drawn)	1	0	-18	-1	3	3
CCc1noc(N)c1C(=O)Nc1ccc(Cl)cc1	0	5	5	-5	-3	5
CS(=O)(=O)N1CC2CCCN2c2ccc(C(F)(F)F)cc21 (stereo not drawn)	3	2	-12	6	-3	11
CC(=O)c1ccccc1OCC(O)CN1CCN(C(c2ccccc2)c2ccccc2)CC1 (stereo not drawn)	1	-31	35*	17	-11	-23
COc1ccc(NC(=O)C2CCCNC2)cc1OCC(C)C (stereo not drawn)	1	-2	7	4	-6	-1
CCc1c(C)nc(N2CCN(c3ccccc3F)CC2)[nH]c1=O	3	-5	-3	-16	9	1
O=C1N/C(=N\S(=O)(=O)c2ccccc2)S/C1=C\c1cc([N+](=O)[O-])ccc1O	125*	-18	20	15	45*	-26
COc1ccc(CCNCC(O)COc2c(C)cccc2C)cc1OC (stereo not drawn)	1	2	-2	9	-2	2
COc1ccc(N(C(=O)c2snc(C(N)=O)c2N)C(C(=O)NCC2CCCO2)c2ccc3ncccc3c2)cc1OC (stereo not drawn)	1	2	-4	8	-1	10
CCOC(=O)N1CCC(N2C(=O)c3ccc(C(=O)O)cc3C2=O)CC1	1	21*	-3	-4	-3	4
O=C(NC(Nc1nc2ccc([N+](=O)[O-])cc2s1)(C(F)(F)F)C(F)(F)F)c1cccnc1	14	-15	8	26	9	-7
COc1ccccc1CNc1ccc([N+](=O)[O-])cc1C	13	-15	3	33*	-5	-12
CN(CC(=O)Nc1ccc(C#N)cc1)CC(=O)Nc1ccc(N2CCOCC2)cc1	2	-2	1	4	1	-4
O=C(Cc1ccc(Cl)cc1Cl)Nc1ccncc1Cl	11	-13	3	30*	3	-6
CCN(CC)CC(=O)Nc1c(C)cccc1C	0	-6	27*!	0	-1	-11
SMILES	CHRM4 agonist	CHRM5 PAM	CHRM4 antagonist	M5 antag	CHRM5 agonist	CHRM4 PAM
Nc1nonc1C(=O)NCCNCc1ccccc1OCc1ccccc1F	11	-2	5	2	2	-10
CN1CCC(Oc2ccc(Sc3ccccc3)cc2)CC1	12	-10	34*	17	-4	-17
COc1ccc(NC2=NCC(Cc3ccc(Br)cc3)S2)cc1 (stereo not drawn)	7	-14	29*	5	-5	-22
Clc1ccc(-c2nc3cc(CN4CCCCC4)ccc3o2)cc1	3	2	5	4	-6	-9
O=C(Nc1ccccc1)c1ccc(CN2CCC(Cc3ccccc3)CC2)cc1	2	-13	32*	10	-8	-16
O=C1NC[C@H](c2ccccc2)OC(=O)[C@H](Cc2ccc(F)cc2)CC/C=C/C[C@H]1CC(=O)N(CCO)Cc1ccccc1	18	-28	27*	22	2	-2
CC(C(=O)O)c1ccc(N2Cc3ccccc3C2=O)cc1 (stereo not drawn)	1	-17	40*	9	-1	-14
O=C(NCc1ccncc1)C(=O)N/N=C/c1ccc(OCc2ccccc2)cc1	1	6	-10	-7	-3	2
CN1CCN(CCC(=O)N2c3ccccc3Sc3ccc(C(F)(F)F)cc32)CC1	3	-19	12	11	-6	-11
COc1ccc(-c2cc(C(=O)OCC(=O)c3cccc([N+](=O)[O-])c3)c3cc(C)ccc3n2)cc1	3	17	-8	13	4	23*
CSCCC(C(=O)Nc1c(C)cccc1C)N(Cc1ccccc1)Cc1ccccc1 (stereo not drawn)	3	6	-15	-6	4	8
CCC(=O)Nc1nc2c(c(=O)[nH]1)CCCC2	1	7	-17	-2	-4	5
O=C(COc1ccc(C(F)(F)F)cc1[N+](=O)[O-])Nc1cccc(C(F)(F)F)c1	2	15	14	-9	-4	30*
CCN(C(=O)COC(=O)c1ccc(O)cc1O)c1c(N)n(Cc2ccccc2)c(=O)[nH]c1=O	1	14	3	-5	-4	4
Cc1ccccc1S(=O)(=O)Cc1ccc(C(=O)N2CCN(c3cccc(C)c3C)CC2)o1	15	-18	34*	20	2	-17
Cc1nc(N)c(Cc2ccc(Cl)cc2Cl)c(N)n1	36*	-17	20	28*	2	-18
CN(C)Cc1cc(C(C)(C)c2ccccc2)ccc1O	4	-38	2	29*	-11	-9
Cc1nc(COc2ccc(C(=O)NCc3ccccc3CN3CCCCC3)cc2)cs1	2	3	19	5	-10	-13
